Three compounds from ChEMBL document CHEMBL1140424, “Charge dependence of cellular uptake and selective antitumor activity of porphyrazines” (J Med Chem, 2005) can be followed below.

Data set [1] has as its system A549. Briefly: Cellular uptake in A549 cells using false-white single-photon confocal microscopy at 3.1 uM. The format is ADME, cell-based. Conditions: human, a549, 3.1 µM; call rule not given here. The gist of the method:
(§1)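 Cells on glass coverslips grown at 37 °C, 5% CO2 to 60–80% confluence, then treated with pz (50, 25, 12.5, 6.2, 3.1 µM; DMSO stock) in the dark for 24 h. Washed twice with PBS and imaged live in PBS at room temperature. Single-photon excitation at 488 nm, long-pass 505-nm emission filter. Gain set to remove autofluorescence in DMSO-treated controls.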

For data set [2], the system named is A549. Briefly: Decrease in viability of A549 cells at 50 uM for 72 hrs. Format: cell-based. Particulars: human, a549, 72 h. The gist of the method: (§2)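 Cells were grown to 70% confluence and treated in the dark with pz (12.5, 25, 50, 100 µM) or DMSO vehicle for 72 h. MTT (200 µg) was added for 5 h at 37 °C, solubilised in DMSO, and absorbance read at 540 nm. Viability is relative to DMSO control. Four plates per experiment, at least three experiments, normalised and averaged (≥12 values per condition).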

In data set [3] the test system is A549. Briefly: Cellular uptake in A549 cells using false-white single-photon confocal microscopy. The format is ADME, cell-based. Conditions: human. The gist of the method: as §1
Data set [4] concerns WI-38 VA13. Briefly: Cytotoxicity against human fibroblast-like cell line of embryonic origin WI-38 VA13 at 12.5 to 100 uM by MTT assay. Format: functional, cell-based. The gist of the method:
as §2
On the technique in general: Formazan colour is commonly taken as a measure of viable cells.

The subject of data set [5] is A549. Briefly: Cytotoxicity against A549 tumor cells at 12.5 to 100 uM by MTT assay. Format: functional, cell-based. Particulars: Homo sapiens. The gist of the method: as §2
Data set [6] deals with A549. Put plainly: Colocalization experiment with mitotracker green in A549 cells at 100 uM for 24 hrs by false-white two-photon confocal microscopy. Particulars: human, a549, 24 h.
Data set [7] relates to A549. Briefly: Colocalization experiment with LysoTracker green in A549 cells at 100 uM for 24 hrs by false-white two-photon confocal microscopy. Conditions: human, a549, 24 h.
The test system of data set [8] is WI-38 VA13. Put plainly: Decrease in viability of WI-38 VA13 cells at 50 uM for 72 hrs. Format: cell-based. Particulars: human, wi-38 va13, 72 h. The gist of the method: as §2
For data set [9], the system named is A549. Put plainly: Decrease in viability of A549 cells at 25 uM for 72 hrs. The format is cell-based. Conditions: human, a549, 72 h. The gist of the method:
as §2

Data set [10] concerns WI-38 VA13. Briefly: Percentage growth of WI-38 VA13 cells at 25 uM for 72 hrs. The format is cell-based. Conditions: human, wi-38 va13, 72 h. The gist of the method:
as §2

For data set [11], the system named is WI-38 VA13. Put plainly: Percentage increase in growth of WI-38 VA13 cells at 12.5 uM for 72 hrs. The format is cell-based. Conditions: human, wi-38 va13, 72 h. The gist of the method: as §2
The test system of data set [12] is A549. Briefly: Percentage increase in growth of A549 tumor cells at 12.5 uM for 72 hrs. Format: cell-based. Particulars: human, a549, 72 h. The gist of the method: as §2
Data set [13] has as its system A549. Put plainly: Decrease in viability of A549 cells at 100 uM for 72 hrs. The format is cell-based. Conditions: human, a549, 72 h. The gist of the method:
as §2

Data set [14] has as its system WI-38 VA13. Briefly: Decrease in viability of WI-38 VA13 cells at 100 uM for 72 hrs. Particulars: human, wi-38 va13, 72 h. The format is cell-based. The gist of the method: as §2

On to `CC(C)Oc1ccc(OC(C)C)c2c1-c1nc3nc(nc4[nH]c(nc5[nH]c(nc-2n1)c(SCCOCCOCCO)c5SCCOCCOCCO)c1c(OC(C)C)ccc(OC(C)C)c41)C(SCCOCCOCCO)=C3SCCOCCOCCO`, for which the Activity result with A549 [1] is “Active”; with A549 [2], 40%; in the data set with A549 [3], “Active”; in the data set with WI-38 VA13 [4], “Toxic”; with A549 [5], “Toxic”; in the data set on A549 [6] it was “Active”. Besides, the Activity result in the data set with A549 [7] is reported as “Not Active”.
For the compound `CC(C)Oc1ccc(OC(C)C)c2c1-c1nc3nc([nH]c4nc(nc5[nH]c(nc-2n1)c(SCCCC(=O)O)c5SCCCC(=O)O)-c1c(OC(C)C)ccc(OC(C)C)c1-4)C(SCCCC(=O)O)=C3SCCCC(=O)O`, the Activity in the data set on A549 [2] is recorded as 80%; with WI-38 VA13 [8], 10%; in the data set on A549 [9], 40%; in the data set with WI-38 VA13 [10] it was 10%; in the data set on WI-38 VA13 [11] it was 10%; in the data set on A549 [12] it was 10%. This compound showed an Activity in the data set with A549 [13] of 80%.
Regarding `CC(C)Oc1ccc(OC(C)C)c2c1-c1nc3nc([nH]c4nc(nc5[nH]c(nc-2n1)c(SCCOCC[n+]1ccccc1)c5SCCOCC[n+]1ccccc1)-c1c(OC(C)C)ccc(OC(C)C)c1-4)C(SCCOCC[n+]1ccccc1)=C3SCCOCC[n+]1ccccc1`, the Activity with A549 [2] is 10%; in the data set with WI-38 VA13 [8] it was 20%; in the data set with WI-38 VA13 [14], 70%; with WI-38 VA13 [4], “Toxic”; with A549 [5], “Toxic”; with A549 [13] it was 70%.
